Assay results reported in PubChem BioAssay AID488937 (Broad Institute, 2010).
Records with an inconclusive call do not appear. Unmarked numbers belong to inactive results.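 The calls were made as follows: active = compounds whose fitted half-maximal growth inhibition dose is no more than ten times the top tested dose; inconclusive = flat curve inhibiting 30 to 70%, or poor curve fit; inactive = flat within 30%, weaker potency, or rising signal.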

Test: Candida albicans growth inhibition, agent alone, dose response, counter-screen for reversing antifungal drug resistance, CaCi-2 strain, dry powder, set 3 (AID 488937)
Conditions: C. albicans CaCi-2 growth, Alamar Blue fluorescence, 48 h; series mostly up to 26 µM; activity change, negative = inhibition: at the top concentration
How it was run: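 Material: Candida albicans strain CaCi-2 yeast, fluconazole absent. Amount: inoculum A600 0.00015. Buffer or medium: RPMI medium without fluconazole. Times: 48 h growth at 37 °C, dye 2 h. Technique: Alamar Blue fluorescence in RFU[…]. Read-out basis: relative yeast growth by fluorescence. Controls: geldanamycin positive control.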

In order of rising “activity change, negative = inhibition” value:
1. O=C(c1ccc(Cl)cc1)N1CCN(c2nc3ccccc3o2)CC1  -31.6%
2. Cc1ccc(N2CCN(C(=O)c3ccc(Cl)cc3)CC2)nc1  -27.7%
3. O=C(c1ccccc1Cl)N1CCN(c2ccccn2)CC1  -25.8%
4. CC(C)C(=O)N1CCN(c2ccccn2)CC1  -24.5%
5. CCCCC(=O)N1CCN(c2ccccn2)CC1  -20.4%
6. Cc1cccc(N2CCN(C(=O)c3ccc(Cl)cc3)CC2)n1  -16.8%
7. O=C(c1ccccc1)N1CCN(c2ccccn2)CC1  -14%
8. Cn1ccnc1N1CCN(C(=O)c2ccc(Cl)cc2)CC1  -14%
9. O=C(c1ccc(Cl)cc1)N1CCN(c2cnccn2)CC1  -13.9%
10. COCCC(=O)N1CCN(c2ccccn2)CC1  -10.3%
11. Cc1ccc(C(=O)N2CCN(c3ccccn3)CC2)cc1  -9.55%
12. COc1ccc(C(=O)N2CCN(c3ccccn3)CC2)cc1  -9.02%
13. Cc1ccc(N2CCN(C(=O)c3ccc(Cl)cc3)CC2)nn1  -7.26%
14. N#Cc1ccc(C(=O)N2CCN(c3ccccn3)CC2)cc1  -6.52%
15. O=C(c1ccc(Cl)cc1)N1CCN(c2nccs2)CC1  -6.15%
16. O=C(c1ccc(Cl)cc1)N1CCN(c2cccc(C(F)(F)F)n2)CC1  -5.42%
17. Cc1ccnc(N2CCN(C(=O)c3ccc(Cl)cc3)CC2)c1  -5.16%
18. N#Cc1cccnc1N1CCN(C(=O)c2ccc(Cl)cc2)CC1  -4.97%
19. O=C(c1ccc(F)cc1)N1CCN(c2ccccn2)CC1  -4.39%
20. COc1cccnc1N1CCN(C(=O)c2ccc(Cl)cc2)CC1  -3.13%
21. O=C(c1ccc(Cl)cc1)N1CCN(c2nc3ccccc3s2)CC1  -1.53%
22. O=C(c1ccc(Cl)cc1)N1CCN(c2ccc(C(F)(F)F)cn2)CC1  -1.49%
23. O=C(c1ccc(Cl)cc1)N1CCN(c2ncccn2)CC1  2.79%
